# Active and inactive are the calls of the source. The calls are words filed in the database; no cut-off is given here.
# What was measured:
# Mus musculus [1] = experiment: Behavioral toxicity in po dosed albino Icem-CET (SPF Caw) mouse assessed as reduction in locomotor activity by Irwin's test; format: organism-based; conditions: in vivo
# Mus musculus [2] = experiment: Behavioral toxicity in po dosed albino Icem-CET (SPF Caw) mouse assessed as tremors by Irwin's test; format: organism-based; conditions: in vivo
# Mus musculus [3] = experiment: Anticonvulsant activity in po dosed albino Icem-CET (SPF Caw) mouse assessed as inhibition of pentylenetetrazole-induced maximal extensor seizures compound administered 30 mins prior challenge; format: functional
# In short: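 Pentylenetetrazole antagonism in male Icem-CET (SPF Caw) mice, 17-22 g, fasted 9 h. Compound in 0.5% Methocel was given by gavage (0.2 ml/10 g) at 4-5 doses, 20 mice per dose, 30 min before pentylenetetrazole 130 mg/kg ip. Prevention of maximal extensor seizures was scored. ED50 was calculated by probit analysis, with fiducial limits at p = 0.05.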
# Mus musculus [4] = experiment: Toxicity in po dosed albino Icem-CET (SPF Caw) mouse assessed as impairment of pinna by Irwin's test; format: organism-based; conditions: in vivo
# Mus musculus [5] = experiment: Toxicity in po dosed albino Icem-CET (SPF Caw) mouse assessed as impairment of corneal reflexes by Irwin's test; format: organism-based, Cornea; conditions: in vivo
# [6] = Behavioral toxicity in po dosed albino Icem-CET (SPF Caw) mouse measured up to 7 days by Irwin's test; format: organism-based; conditions: in vivo
# Mus musculus [7] = experiment: Behavioral toxicity in po dosed albino Icem-CET (SPF Caw) mouse assessed as positional passivity by Irwin's test; format: organism-based; conditions: in vivo
# Mus musculus [8] = experiment: Anticonvulsant activity in albino Icem-CET (SPF Caw) mouse assessed as inhibition of pentylenetetrazole-induced maximal extensor seizures at 100 mg/kg, po administered 30 mins prior challenge; format: functional, organism-based; parameters: dose 100 mg/kg
# In short: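 Single-dose screen at 100 mg/kg by gavage in 0.5% Methocel in fasted male Icem-CET (SPF Caw) mice, 17-22 g. Dosing was 30 min before pentylenetetrazole 130 mg/kg ip, and prevention of maximal extensor seizures was scored.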
# Mus musculus [9] = experiment: Behavioral toxicity in albino Icem-CET (SPF Caw) mouse assessed as positional passivity at 25 to 800 mg/kg, po by Irwin's test; format: organism-based; parameters: dose 25-800 mg/kg, route oral; conditions: in vivo
# Mus musculus [10] = experiment: Toxicity in po dosed albino Icem-CET (SPF Caw) mouse assessed as clonic type convulsion by Irwin's test; format: organism-based; conditions: in vivo
# In short: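 Irwin test in fasted (9 h) male Icem-CET (SPF Caw) mice, 17-22 g. Oral gavage of a 0.5% Methocel suspension at screening doses of 25-800 mg/kg. Clonic-type convulsions were scored as the minimum effective dose.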
# Mus musculus [11] = experiment: Behavioral toxicity in albino Icem-CET (SPF Caw) mouse assessed as clonic type convulsion at 25 to 800 mg/kg, po by Irwin's test; format: organism-based; parameters: dose 25-800 mg/kg, route oral; conditions: in vivo
# Mus musculus [12] = experiment: Behavioral toxicity in albino Icem-CET (SPF Caw) mouse assessed as tremors at 25 to 800 mg/kg, po by Irwin's test; format: organism-based; parameters: dose 25-800 mg/kg, route oral; conditions: in vivo
# Mus musculus [13] = experiment: Behavioral toxicity in po dosed albino Icem-CET (SPF Caw) mouse assessed as excitement at 25 to 100 mg/kg, po measured up to 30 mins post dose by Irwin's test; format: organism-based; parameters: dose 25-100 mg/kg, route oral; conditions: in vivo, 0.5 h
compound,measurement,setting,value
C=CCNC(=O)/C(C)=C(\C)c1ccc(F)cc1,ED50,Mus musculus [1],70 mg/kg
same,ED50,Mus musculus [2],130 mg/kg
same,ED50,Mus musculus [3],40.2 mg/kg
same,Activity,Mus musculus [4],Toxic
same,Activity,Mus musculus [5],Toxic
same,LD50 at 168 h,[6],400 mg/kg
same,ED50,Mus musculus [7],150 mg/kg
C=CCNC(=O)/C(C)=C(/C)c1ccccc1,ED50,Mus musculus [1],550 mg/kg
same,ED50,Mus musculus [2],400 mg/kg
same,Activity,Mus musculus [8],inactive
same,Activity,Mus musculus [9],Non-toxic
same,MED,Mus musculus [10],400 mg/kg
same,LD50 at 168 h,[6],600 mg/kg
C=CCNC(=O)/C(C)=C(/C)c1ccc(Br)cc1,ED50,Mus musculus [1],400 mg/kg
same,Activity,Mus musculus [8],inactive
same,Activity,Mus musculus [11],Non-toxic
same,Activity,Mus musculus [12],Non-toxic
same,Activity,Mus musculus [9],Non-toxic
same,LD50 at 168 h,[6],600 mg/kg
C/C(C(=O)NC1CC1)=C(\C)c1ccc(Br)cc1,ED50,Mus musculus [1],300 mg/kg
same,Activity,Mus musculus [11],Non-toxic
same,Activity,Mus musculus [12],Non-toxic
same,LD50 at 168 h,[6],600 mg/kg
same,ED50,Mus musculus [7],450 mg/kg
C=CCNC(=O)/C(C)=C(\C)c1ccc(OC)cc1,ED50,Mus musculus [1],200 mg/kg
same,ED50,Mus musculus [2],300 mg/kg
same,Activity,Mus musculus [8],inactive
same,LD50 at 168 h,[6],> 800 mg/kg
same,ED50,Mus musculus [7],300 mg/kg
C=CCNC(=O)/C(C)=C(\C)c1ccccc1,ED50,Mus musculus [1],130 mg/kg
same,ED50,Mus musculus [2],250 mg/kg
same,LD50 at 168 h,[6],550 mg/kg
same,ED50,Mus musculus [7],300 mg/kg
C=CCNC(=O)/C(C)=C(/C)c1ccc(OC)cc1,ED50,Mus musculus [1],280 mg/kg
same,ED50,Mus musculus [2],400 mg/kg
same,Activity,Mus musculus [8],inactive
same,Activity,Mus musculus [9],Non-toxic
same,MED,Mus musculus [10],400 mg/kg
same,LD50 at 168 h,[6],400 mg/kg
COc1ccc(/C(C)=C(\C)C(=O)NC2CC2)cc1,ED50,Mus musculus [1],250 mg/kg
same,ED50,Mus musculus [2],250 mg/kg
same,Activity,Mus musculus [8],inactive
same,LD50 at 168 h,[6],> 800 mg/kg
same,ED50,Mus musculus [7],300 mg/kg
C/C(C(=O)NC1CC1)=C(\C)c1ccccc1,ED50,Mus musculus [1],400 mg/kg
same,ED50,Mus musculus [2],300 mg/kg
same,Activity,Mus musculus [8],inactive
same,Activity,Mus musculus [9],Non-toxic
same,MED,Mus musculus [10],400 mg/kg
same,LD50 at 168 h,[6],600 mg/kg
C=CCNC(=O)/C(C)=C(/C)c1ccc(C)cc1,ED50,Mus musculus [1],280 mg/kg
same,ED50,Mus musculus [2],400 mg/kg
same,Activity,Mus musculus [8],inactive
same,Activity,Mus musculus [9],Non-toxic
same,MED,Mus musculus [10],400 mg/kg
same,LD50 at 168 h,[6],> 800 mg/kg
C#CCNC(=O)/C(C)=C(\C)c1ccccc1,ED50,Mus musculus [1],150 mg/kg
same,ED50,Mus musculus [2],150 mg/kg
same,ED50,Mus musculus [3],45.3 mg/kg
same,LD50 at 168 h,[6],300 mg/kg
same,ED50,Mus musculus [7],400 mg/kg
C=CCNC(=O)/C(C)=C(/C)c1ccc(Cl)cc1,ED50,Mus musculus [1],180 mg/kg
same,ED50,Mus musculus [2],400 mg/kg
same,Activity,Mus musculus [8],inactive
same,MED,Mus musculus [10],400 mg/kg
same,LD50 at 168 h,[6],600 mg/kg
same,ED50,Mus musculus [7],280 mg/kg
C#CCNC(=O)/C(C)=C(\C)c1ccc(Br)cc1,ED50,Mus musculus [1],180 mg/kg
same,ED50,Mus musculus [2],150 mg/kg
same,ED50,Mus musculus [3],18.4 mg/kg
same,LD50 at 168 h,[6],300 mg/kg
same,ED50,Mus musculus [7],500 mg/kg
C=CCNC(=O)/C(C)=C(\C)c1ccc(C)cc1,ED50,Mus musculus [1],100 mg/kg
same,ED50,Mus musculus [2],150 mg/kg
same,ED50,Mus musculus [3],78 mg/kg
same,LD50 at 168 h,[6],600 mg/kg
same,ED50,Mus musculus [7],170 mg/kg
COc1cc(/C(C)=C(\C)C(=O)NC2CC2)cc(OC)c1OC,ED50,Mus musculus [1],320 mg/kg
same,ED50,Mus musculus [2],> 800 mg/kg
same,Activity,Mus musculus [8],inactive
same,LD50 at 168 h,[6],> 800 mg/kg
same,ED50,Mus musculus [7],> 800 mg/kg
CCC1(c2ccccc2)C(=O)N=C([O-])NC1=O.[Na+] (stereo unspecified) [PHENOBARBITAL SODIUM],ED50,Mus musculus [1],180 mg/kg
same,ED50,Mus musculus [2],110 mg/kg
same,Activity,Mus musculus [13],Toxic
same,LD50 at 168 h,[6],290 mg/kg
same,ED50,Mus musculus [7],180 mg/kg
C/C(C(=O)NC1CC1)=C(/C)c1ccc(Cl)cc1,ED50,Mus musculus [1],350 mg/kg
same,ED50,Mus musculus [2],150 mg/kg
same,LD50 at 168 h,[6],300 mg/kg
same,ED50,Mus musculus [7],> 800 mg/kg
